Test results from ChEMBL document CHEMBL5033991, “Targeting the FtsZ Allosteric Binding Site with a Novel Fluorescence Polarization Screen, Cytological and Structural Approaches for Antibacterial Discovery” (J Med Chem, 2021).
In brackets after ≈: the same amount, converted by molar mass. Activity calls are given as the source filed them. The calls are words filed in the database; no cut-off is given here.

What was measured:
[1] = target: T1, Cell division protein FtsZ (Bacillus subtilis) (UniProt A5Z1V5); test: Binding affinity to Bacillus subtilis FtsZ assessed as decrease in fluorescence anisotropy values at 20 to 200 uM by fluorescence anisotropy analysis; settings: dose 20-200 µM
T1 sequence (whole entry): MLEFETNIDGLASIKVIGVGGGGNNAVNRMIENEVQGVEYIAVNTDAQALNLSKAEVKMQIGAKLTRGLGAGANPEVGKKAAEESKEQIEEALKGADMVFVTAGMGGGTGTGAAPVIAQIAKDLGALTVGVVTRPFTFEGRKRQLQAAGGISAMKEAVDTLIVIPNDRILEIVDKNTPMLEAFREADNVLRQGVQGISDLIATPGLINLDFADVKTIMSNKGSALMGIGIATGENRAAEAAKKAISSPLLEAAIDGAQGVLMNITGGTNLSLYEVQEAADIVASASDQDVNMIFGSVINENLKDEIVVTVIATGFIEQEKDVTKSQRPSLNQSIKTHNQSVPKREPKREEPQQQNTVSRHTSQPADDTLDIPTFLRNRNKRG
Method in brief: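 Screen: probe (S)-2 (3 μM) with glutaraldehyde-cross-linked BsFtsZ-GMPCPP polymers (8 μM binding sites), each compound at 20 and 200 μM; raw anisotropy compared with partially bound probe, free probe and DMSO vehicle controls (2%, 4%). Hits checked for total intensity changes and with replicates lacking FtsZ.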

Bacillus subtilis [2] = test: Antimicrobial activity against Bacillus subtilis 168 assessed as inhibition of cell division incubated for 1.5 hrs by phase contrast microscopic analysis; assay type: functional
Method in brief: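 B. subtilis 168 grown in cation-adjusted Mueller–Hinton broth at 37 °C to A600 0.1–0.2, then incubated with compound or DMSO vehicle. Cells observed by microscopy and cell lengths measured; division inhibition expressed as minimal division inhibitory concentration.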

IMR-90 = test: Cytotoxicity against human IMR-90 cells assessed as reduction in cell viability at MIC measured after 48 hrs by MTT assay; assay type: cell-based; settings: imr-90, 48 h
Bacillus subtilis [3] = test: Inhibition of Bacillus subtilis cell division assessed as induction of filamentous phenotype at 25 to 100 uM incubated for 1.5 hrs by fluorescence microscopic analysis; assay type: functional, organism-based; settings: dose 25-100 µM
Method in brief: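 B. subtilis grown in cation-adjusted Mueller–Hinton broth to A600 0.1–0.2, then treated 1.5 h with fluorescent benzamide probe. Cells imaged by fluorescence microscopy using the probe's own fluorescence; filamentous phenotype scored as division inhibition.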

[4] = test system: Staphylococcus epidermidis; test: Antimicrobial activity against Staphylococcus epidermidis assessed as inhibition of bacterial growth by CLSI based broth macrodilution method; assay type: functional
Method in brief: (§1)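 Cells grown in cation-adjusted Mueller–Hinton broth at 37 °C to A600 0.1–0.2, then exposed to compound or DMSO vehicle. MIC by broth macrodilution as the lowest concentration inhibiting growth.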

[5] = test system: Staphylococcus haemolyticus; test: Antimicrobial activity against Staphylococcus haemolyticus assessed as inhibition of bacterial growth by CLSI based broth macrodilution method; assay type: functional; method in brief: as §1
[6] = target: T1, Cell division protein FtsZ (Bacillus subtilis); test: Competitive binding affinity to Bacillus subtilis FtsZ at 10 uM in presence of PC190723 by fluorescence anisotropy analysis
Method in brief: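 Probe (10 μM) in buffer mixed with unassembled BsFtsZ (10 μM), then GMPCPP (0.1 mM). Polymerization started with MgCl2 (10 mM), anisotropy read 5–10 min later. PC190723 (10 μM) then added to displace probe, with anisotropy read 5 min after. Measured at 25 °C in an L-format spectrofluorometer at each probe's excitation/emission maxima.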

[7] = target: T2, Cell division protein FtsZ (Bacillus subtilis, UniProt A5Z1V5); test: Displacement of free fluorescent probe from inter domain cleft of stabilized Bacillus subtilis FtsZ assessed as dissociation constant in presence of GMPCPP by fluorescence anisotropy analysis
T2 sequence (A5Z1V5 whole entry): T1 sequence (whole entry)
Method in brief: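 BsFtsZ polymers assembled in HEPES buffer pH 6.8 with 10 mM MgCl2 and GMPCPP, cross-linked with 0.15% glutaraldehyde, quenched with NaBH4. Competitor titrated into 7–8 μM polymers plus (S)-2 (3 μM) or 2–3 μM polymers plus (R)-5 (3 μM), 0.1 mM GMPCPP, 25 °C. Initial probe bound fraction 0.4–0.5; KD numerically fitted by competition model; mean ± SEM.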

[8] = target: T1, Cell division protein FtsZ (Bacillus subtilis); test: Binding affinity to Bacillus subtilis FtsZ polymer assessed as dissociation constant by fluorescence anisotropy analysis
[9] = target: T1, Cell division protein FtsZ (Bacillus subtilis); test: Inhibition of GFP-tagged FtsZ in Bacillus subtilis SU570 assessed as induction of irregular shaped z-ring formation at 0.2 uM incubated for 1.5 hrs; settings: dose 200.0 µM, in the assay text read “0.2 mM” for “0.2 uM”
Method in brief: (§2)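 B. subtilis SU570 expressing FtsZ-GFP grown in cation-adjusted Mueller–Hinton broth at 30 °C to A600 0.1–0.2, then grown 1.5 h with compound or DMSO vehicle. FtsZ-GFP localization (Z-rings, foci) assessed by fluorescence microscopy.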

[10] = target: T1, Cell division protein FtsZ (Bacillus subtilis); test: Inhibition of GFP-tagged FtsZ in Bacillus subtilis SU570 assessed as delocalization into punctate foci at 0.2 uM incubated for 1.5 hrs; settings: dose 200.0 µM, in the assay text read “0.2 mM” for “0.2 uM”; method in brief: as §2
Bacillus subtilis [11] = test: Inhibition of Bacillus subtilis 168 cell division at 0.75 mM measured after 3 hrs by phase-contrast microscopic analysis; assay type: functional, organism-based
Method in brief: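 B. subtilis 168 grown in CAMHB at 37 °C to A600 0.1–0.2, exposed 3 h to compound or DMSO; cell lengths measured from phase-contrast images (n ≥ 30 cells).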

[12] = target: T1, Cell division protein FtsZ (Bacillus subtilis); test: Induction of Bacillus subtilis FtsZ polymerization at 0.1 mM measured after 5 to 10 mins by fluorescence anisotropy analysis; settings: time 5-10 min

## O=C(Oc1cc(OC(=O)c2cc(O)cc(O)c2)c2ccccc2c1)c1ccc(O)c(O)c1
[1]
  Activity: Active

## CC1=CC(=O)c2c(O)cccc2C1=O
[1]
  Activity: inactive

## O=C(O)C(=O)c1cn(Cc2ccccc2)c2ccc(-c3ccc(OC(F)(F)F)cc3)cc12
[1]
  Activity: inactive

## NC(c1cccc(OCc2cccc(Cl)c2)c1)C(F)(F)F (centres undefined)
Bacillus subtilis [2]
  MIC: 250 µM (≈ 78.9 µg/mL)

## NC(=O)c1c(F)ccc(OCc2cccc(C(F)(F)F)c2)c1F
IMR-90
  Activity: Non-Toxic

## NC(=O)c1c(F)ccc(OCCNc2cccc(C(F)(F)F)c2)c1F
IMR-90
  Activity: Non-Toxic

## CCC[C@H](CNc1ccc([N+](=O)[O-])c2nonc12)Oc1ccc(F)c(C(N)=O)c1F
Bacillus subtilis [3]
  inhibition: inactive

## NC(=O)c1cccc(NCc2cccc(Cl)c2)c1
[1]
  Activity: inactive

## Clc1cccc(COc2cccc(-c3ncc[nH]3)c2)c1
Bacillus subtilis [2]
  MIC: 50 µM (≈ 14.2 µg/mL)

## CN(Cc1cccc(Cl)c1)c1ccc(C(N)=O)cc1
[1]
  Activity: inactive

## FC(F)(F)c1cccc(COc2cccc(-c3ncc[nH]3)c2)c1
Bacillus subtilis [2]
  MIC: 50 µM (≈ 15.9 µg/mL)

## CCCC(COc1ccc(F)c(C(N)=O)c1F)Nc1cccc(C(F)(F)F)c1 (racemic)
[4]
  MIC: 50 µM (≈ 20.1 µg/mL)
[5]
  MIC: 50 µM (≈ 20.1 µg/mL)

## CCCCCC(CNc1ccc([N+](=O)[O-])c2nonc12)Oc1ccc(F)c(C(N)=O)c1F (centres undefined)
[6]
  Activity: inactive

## NC(=O)c1c(F)ccc(OCc2cccc(Cl)c2)c1F
IMR-90
  Activity: Non-Toxic

## CCC[C@@H](CNc1ccc([N+](=O)[O-])c2nonc12)Oc1ccc(F)c(C(N)=O)c1F
Bacillus subtilis [3]
  inhibition: Active

## NC(=O)c1c(F)ccc(OCc2nc3cc(Cl)cnc3s2)c1F
[7]
  Kd: < 0.1 µM
[8]
  Activity: < 0.1 µM

## CCC[C@@H](COc1ccc(F)c(C(N)=O)c1F)Nc1ccc([N+](=O)[O-])c2nonc12
Bacillus subtilis [3]
  inhibition: Active

## CN(Cc1cccc(Cl)c1)c1cccc(C(N)=O)c1
[9]
  inhibition: Active
[10]
  inhibition: Active
Bacillus subtilis [11]
  inhibition: Active
[1]
  Activity: inactive

## Nc1nc2c(ncn2[C@@H]2O[C@H](CO[P@@](=O)(O)C[P@@](=O)(O)OP(=O)(O)O)[C@@H](O)[C@H]2O)c(=O)[nH]1
[12]
  Activity: Active

## NC(=O)c1ccc(NCc2cccc(Cl)c2)cc1
[1]
  Activity: inactive

## CCCCCCCCC(CNc1ccc([N+](=O)[O-])c2nonc12)Oc1ccc(F)c(C(N)=O)c1F (centres undefined)
[6]
  Activity: inactive

## NC(=O)c1c(F)ccc(OCCNc2ccc([N+](=O)[O-])c3nonc23)c1F
[6]
  Activity: Active

## CCN(CC)CCNc1nc(/C=C/c2ccc(Cl)cc2)nc2cc3ccccc3cc12
[1]
  Activity: inactive

## O=C(O)CCN(Cc1ccccc1)Cc1cccc(Sc2ccccc2)c1
[1]
  Activity: inactive

## CCCC(COc1ccc(F)c(C(N)=O)c1F)Nc1ccc([N+](=O)[O-])c2nonc12 (centres undefined)
[6]
  Activity: Active

## CCC[C@H](COc1ccc(F)c(C(N)=O)c1F)Nc1ccc([N+](=O)[O-])c2nonc12
Bacillus subtilis [3]
  inhibition: Active

## Oc1ccc(/C=C/c2cc(O)cc(O)c2)cc1
[1]
  Activity: inactive

## CCC[C@H](COc1ccc(F)c(C(N)=O)c1F)Nc1cccc(C(F)(F)F)c1
IMR-90
  Activity: Non-Toxic

## CCCC(CNc1ccc([N+](=O)[O-])c2nonc12)Oc1ccc(F)c(C(N)=O)c1F (centres undefined)
[6]
  Activity: Active
